As a reminder, the IC50 is the concentration needed to halve the response being measured.

Calls of active or inactive are those of the source. No cut-off for these calls is given here.

Experiment [1] deals with T1, Geranylgeranyl pyrophosphate synthase (Homo sapiens) (UniProt O95749).
T1 sequence (whole entry): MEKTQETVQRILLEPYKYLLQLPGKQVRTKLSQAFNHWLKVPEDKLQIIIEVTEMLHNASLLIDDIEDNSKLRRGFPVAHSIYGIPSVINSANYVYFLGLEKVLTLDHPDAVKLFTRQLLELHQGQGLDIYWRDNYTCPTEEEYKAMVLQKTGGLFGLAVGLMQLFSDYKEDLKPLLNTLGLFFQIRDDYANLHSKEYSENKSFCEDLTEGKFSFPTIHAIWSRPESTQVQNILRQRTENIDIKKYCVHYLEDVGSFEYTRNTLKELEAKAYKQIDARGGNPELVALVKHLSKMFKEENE
Put plainly: Inhibition of GST-tagged human recombinant GGDPS expressed in BL21 gold bacteria at 10 uM by liquid scintillation counting. The essentials:
(§1)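 Purified recombinant human GGDPS in buffer containing 0.5 mM MgCl₂ and 0.5 mM ZnCl₂ was preincubated with compounds for 10 min. Reactions were started with ¹⁴C-IPP plus FPP and run for 1 h at 37 °C. Products were extracted into water-saturated butanol, washed twice with saturated water, and counted by liquid scintillation. Data are from a single-concentration screen and concentration–response curves with IC₅₀ extrapolated, mean SD, n = 2.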

The target in experiment [2] is T2, Farnesyl pyrophosphate synthase (Homo sapiens) (UniProt P14324).
T2 sequence (whole entry): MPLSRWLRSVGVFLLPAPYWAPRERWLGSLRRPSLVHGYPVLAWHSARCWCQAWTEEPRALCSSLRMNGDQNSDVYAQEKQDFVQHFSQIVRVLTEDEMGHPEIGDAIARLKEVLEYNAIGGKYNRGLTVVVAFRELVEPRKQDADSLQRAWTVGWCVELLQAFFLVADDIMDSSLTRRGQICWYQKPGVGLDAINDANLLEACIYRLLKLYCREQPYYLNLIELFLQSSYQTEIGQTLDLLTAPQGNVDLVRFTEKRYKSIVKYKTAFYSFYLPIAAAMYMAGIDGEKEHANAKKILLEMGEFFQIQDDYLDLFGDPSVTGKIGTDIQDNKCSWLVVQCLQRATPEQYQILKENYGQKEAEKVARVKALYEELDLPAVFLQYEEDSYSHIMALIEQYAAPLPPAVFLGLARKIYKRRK
Nature of the experiment: Inhibition of FDPS in human K562 cells assessed as reduction Ras protein farnesylation after 48 hrs by Western blotting in presence of mevalonate and FPP. The format is cell-based. The method in brief: (§2)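 Add-back assay: K562 cells at 5 × 10⁵ cells/mL were exposed for 48 h to compounds, or to lovastatin, with or without exogenous mevalonate, FPP or GGPP. Lysates were made in 2% SDS/66 mM Tris and protein was measured by BCA. Samples were run on 12% and 15% SDS gels, transferred to PVDF, and immunoblotted for pan-Ras, Rap1a or Rab6, with α-tubulin as reference. Detection was by ECL.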
(In general: In western blotting, separated proteins are transferred to a membrane and probed.)

Experiment [3] has as its target T1, Geranylgeranyl pyrophosphate synthase (Homo sapiens). Put plainly: Inhibition of GGDPS in human K562 cells assessed as reduction Rap1a protein geranylgeranylation after 48 hrs by Western blotting in presence GGPP. Format: cell-based. The essentials: as §2
The target is the same in experiment [4]. Nature of the experiment: Inhibition of GGDPS in human K562 cells assessed as reduction Rab6 protein geranylgeranylation after 48 hrs by Western blotting in presence GGPP. The format is cell-based. The method in brief:
as §2

The target in experiment [5] is T2, Farnesyl pyrophosphate synthase (Homo sapiens). Put plainly: Inhibition of FDPS in human K562 cells assessed as reduction of Ras protein farnesylation after 48 hrs by Western blotting. Format: cell-based. The method in brief: (§3)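 Prenylation in intact cells: K562 cells at 5 × 10⁵ cells/mL were incubated with compounds or lovastatin for 48 h, as a single-concentration screen or a concentration series. Lysates were made in 2% SDS/66 mM Tris and protein was measured by BCA. Samples were resolved on 12% and 15% gels, transferred to PVDF, and probed for pan-Ras, Rap1a or Rab6, with α-tubulin as reference. Detection was by ECL.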

In experiment [6] the test system is K562. Nature of the experiment: Anticancer activity against human K562 cells assessed as inhibition of DNA synthesis by [3H]thymidine incorporation assay. The format is functional, cell-based. The essentials: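 [³H]thymidine (3.75 Ci/mmol in media) was added at 44 or 68 h. At 48 or 72 h, cells were harvested onto glass microfiber paper and incorporated label was scintillation counted. Proliferation is expressed as % of untreated cells, mean S.E., n = 4.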
For orientation: Uptake of a labelled nucleoside into DNA is a usual measure of proliferation.

Experiment [7] concerns K562. Put plainly: Inhibition of GGTase1 in human K562 cells assessed as reduction of Rap1a protein geranylgeranylation at 50 uM after 48 hrs by Western blotting. The format is cell-based. The essentials:
as §3

Experiment [8] concerns K562. Put plainly: Inhibition in human K562 cells assessed as reduction of RAB6 protein geranylgeranylation after 48 hrs by Western blotting.
Experiment [9] deals with T3, Geranylgeranyl pyrophosphate synthase (Homo sapiens, UniProt O95749).
T3 sequence (O95749 whole entry): T1 sequence (whole entry)
Put plainly: Inhibition of GST-tagged human recombinant GGDPS expressed in BL21 gold bacteria by liquid scintillation counting. The essentials: as §1

In experiment [10] the test system is K562. Put plainly: Inhibition of GGTase1 in human K562 cells assessed as reduction of Rap1a protein geranylgeranylation after 48 hrs by Western blotting. Format: cell-based. The method in brief: as §3
In experiment [11] the test system is K562. Nature of the experiment: Inhibition of GGTase1 in human K562 cells assessed as reduction of Rap1a protein geranylgeranylation at 12.5 uM after 48 hrs by Western blotting. The format is cell-based. The method in brief: as §3

On to `O=P(O)(O)C(Cc1ccccc1)P(=O)(O)O`, for which, in experiment [1], the “inhibition activity call (active/not active)” value was “inactive”.
The same measure, in the same setting: for `CC(C)=CCc1ccc(CC(P(=O)(O)O)P(=O)(O)O)cc1` the value was “inactive”.
Regarding `CC(C)=CCC/C(C)=C/CC(Cc1ccc(CC=C(C)C)cc1)(P(=O)(O)O)P(=O)(O)O`, the “inhibition activity call (active/not active)” value in experiment [1] is “Active”. Moreover, the inhibition entry (in experiment [2]; in the experiment on K562 [6]; in the experiment on K562 [7]; in the experiment with K562 [8]) was “Active” in each case. For the same compound, the inhibition result in [3], in experiment [4] and in [5] was “inactive” each time. Also, in experiment [9], the IC50 worked out at 0.8 µM.
In the case of `CC(C)=CCC/C(C)=C/CC(Cc1ccccc1)(P(=O)(O)O)P(=O)(O)O`, the “inhibition activity call (active/not active)” value in experiment [1] was “Active”.
Take `CC[C@H](C)C(=O)O[C@H]1C[C@@H](C)C=C2C=C[C@H](C)[C@H](CC[C@@H]3C[C@@H](O)CC(=O)O3)[C@H]21`: the inhibition result in experiment [2] is “inactive”. The inhibition result in the experiment with K562 [10] was “Active”.
Regarding `CC(C)=CCc1cccc(CC(P(=O)(O)O)P(=O)(O)O)c1`, the “inhibition activity call (active/not active)” value in experiment [1] is “inactive”.
On to `CC(C)=CCC/C(C)=C/CC(Cc1cccc(CC=C(C)C)c1)(P(=O)(O)O)P(=O)(O)O`, for which the “inhibition activity call (active/not active)” value in experiment [1] is “Active”. In addition, the inhibition result (in experiment [2]; with K562 [6]; in the experiment with K562 [7]; in the experiment on K562 [8]) was “Active” each time. Moreover, the inhibition entry in [3], in experiment [4] and in experiment [5] was “inactive” in each case. The outcome with K562 [11] was Active. The half-maximal inhibitory concentration (IC50) in experiment [9] is 0.25 µM.
For `CC(C)=CCC/C(C)=C/CC(Cc1cccnc1)(P(=O)(O)O)P(=O)(O)O`, the “inhibition activity call (active/not active)” value in experiment [1] is “Active”.

These data come from ChEMBL document CHEMBL1250542, “Synthesis and biological evaluation of a series of aromatic bisphosphonates” (Bioorg Med Chem, 2010).
